Results on 16 molecules are retold here after ChEMBL document CHEMBL4038265, “Antiprotozoal Activity-Based Profiling of a Dichloromethane Extract from Anthemis nobilis Flowers” (J Nat Prod, 2017).

SMILES strings stand for the structures.

One data set deals with Plasmodium falciparum. Briefly: Antiprotozoal activity against erythrocytic stage of Plasmodium falciparum NF54 after 48 hrs by [3H]- hypoxanthine incorporation assay. The format is functional.
Another data set relates to L6. Briefly: Cytotoxicity against rat L6 cells after 72 hrs by Alamar Blue assay. The format is cell-based. Particulars: L6, 72 h. The method in brief:
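Rat L6 cytotoxicity IC50 values (μM) are averages of three independent assays.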

The next data set concerns Trypanosoma cruzi. The data set is described as follows: Antiprotozoal activity against Trypanosoma cruzi Tulahuen C4 infected in rat L6 cells after 96 hrs by beta-galactosidase reporter gene assay. Type of data set: functional, cell-based. Particulars: Tulahuen C4, L6, 96 h.
The next data set relates to Leishmania donovani. Briefly: Antiprotozoal activity against amastigote form of Leishmania donovani MHOM/ET/67/L82 after 72 hrs by Alamar Blue assay. The format is functional. Particulars: MHOM/ET/67/L82, 72 h.
Data set [1] can be described thus: Selectivity index, ratio of IC50 for rat L6 cells to IC50 for bloodstream form of Trypanosoma brucei rhodesiense STIB900. Type of data set: toxicity. Particulars: read-out: Ratio IC50.
In data set [2] the test system is Trypanosoma brucei rhodesiense. The data set is described as follows: Antiprotozoal activity against bloodstream form of Trypanosoma brucei rhodesiense STIB900 after 72 hrs by Alamar Blue assay. Type of data set: functional. Particulars: STIB900, 72 h.
Data set [3] in a line: Selectivity index, ratio of IC50 for rat L6 cells to IC50 for amastigote form of Leishmania donovani MHOM/ET/67/L82. The format is toxicity. The settings on record: read-out: Ratio IC50.
Data set [4] in a line: Selectivity index, ratio of IC50 for rat L6 cells to IC50 for Trypanosoma cruzi Tulahuen C4. Type of data set: toxicity. The settings on record: read-out: Ratio IC50.
Data set [5] is described as follows: Selectivity index, ratio of IC50 for rat L6 cells to IC50 for erythrocytic stage of Plasmodium falciparum NF54. The format is toxicity. The settings on record: read-out: Ratio IC50.

For `C=C(C[C@H](OC(=O)/C(C)=C\C)[C@@H]1C(=C)C(=O)O[C@H]1/C=C(\C)C=O)C(C)=O`, the IC50 came to 2 µM with Plasmodium falciparum; 1.8 µM in the data set with L6; 5 µM with Trypanosoma cruzi; 0.38 µM in the data set on Leishmania donovani; 0.42 µM in data set [2]. For the same molecule, the selectivity ratio worked out at 4.3 in data set [1], 4.7 in data set [3], 0.3 in data set [4] and 0.9 in data set [5].

`C=C1C(=O)O[C@H]2/C=C(/C)[C@@H](O)C[C@H](O)C(=C)C[C@H](OC(=O)/C(C)=C\C)[C@@H]12`: the IC50 in the data set on Plasmodium falciparum came to 7.8 µM; with L6, 5.1 µM; in the data set with Trypanosoma cruzi, 29.3 µM; in the data set on Leishmania donovani, 13.2 µM; in data set [2], 0.61 µM. The selectivity ratio amounted to 8.3 in data set [1], 0.4 in data set [3], 0.2 in data set [4] and 0.6 in data set [5].

Regarding `C=C1C[C@H](OC(=O)/C(C)=C\C)[C@H]2C(=C)C(=O)O[C@H]2/C=C(/C)[C@@H](O)CC1=O`, the IC50 in the data set on Plasmodium falciparum worked out at 1.9 µM; with L6, 1.5 µM; in the data set with Trypanosoma cruzi it was 2.8 µM; with Leishmania donovani, 0.5 µM; in data set [2], 0.4 µM. The selectivity ratio in [1] was 3.9; in [3] it was 3.1; in [4], 0.5; in data set [5] it was 0.8.

As to `C=C1C(=O)O[C@H]2/C=C(/C)[C@@H](O)C[C@@H](O)/C(C)=C\[C@H](OC(=O)/C(C)=C\C)[C@@H]12`, the IC50 was found to be 9.6 µM in the data set on Plasmodium falciparum; 5.3 µM in the data set with L6; 26.1 µM in the data set with Trypanosoma cruzi; 8.4 µM in the data set with Leishmania donovani; 1.4 µM in data set [2]. Further, the selectivity ratio was 3.9 in [1], 0.6 in [3], 0.2 in [4] and 0.5 in [5].

For the molecule `C=C1C(=O)O[C@H]2/C=C(/C)[C@@H](O)C/C=C(\C=O)C[C@H](OC(=O)/C(C)=C\C)[C@@H]12`, the IC50 was 1.9 µM in the data set with Plasmodium falciparum; 1.8 µM with L6; 9.8 µM in the data set with Trypanosoma cruzi; 1.6 µM with Leishmania donovani; 0.4 µM in [2]. The selectivity ratio in [1] was found to be 3.9; in data set [3], 1.1; in data set [4], 0.2; in [5], 0.9.

Regarding `C=C1C(=O)O[C@H]2/C=C(/C)[C@@H](O)C[C@H](O)C(=C)C[C@H](OC(=O)/C(C)=C/C)[C@@H]12`, the IC50 is 6.2 µM in the data set with Plasmodium falciparum; 5.1 µM in the data set with L6; 26.7 µM in the data set with Trypanosoma cruzi; 5.3 µM with Leishmania donovani; 0.36 µM in data set [2]. In addition, the selectivity ratio in data set [1] is 14.1; in data set [3] it was 1; in [4], 0.2; in data set [5], 0.8.

As to `C=C1C(=O)O[C@@H]2/C=C(/C)[C@@H]3C[C@H](O)[C@@](CO)(C[C@H](OC(=O)/C(C)=C\C)[C@@H]12)O3`, the IC50 was 4.7 µM with Plasmodium falciparum; 5.1 µM in the data set on L6; 37.3 µM in the data set on Trypanosoma cruzi; 9.8 µM with Leishmania donovani; 0.08 µM in data set [2]. Further, the selectivity ratio in data set [1] is 63.1; in [3], 0.5; in data set [4] it was 0.1; in data set [5], 1.1.

Take `C=C(C)C(=O)O[C@H]1C/C(C)=C/C[C@H](O)/C(C)=C\[C@@H]2OC(=O)C(=C)[C@@H]21`: the values for the IC50 (in the data set with L6; in the data set with Trypanosoma cruzi; in data set [2]) were 28.2 µM, 4.2 µM and 4.6 µM, respectively. Further, the selectivity ratio in data set [1] and in data set [4] was 6.1 throughout.

As for `C=C1C(=O)O[C@H]2/C=C(/C)[C@@H](O)C[C@@H]3O[C@]3(C)C[C@H](OC(=O)/C(C)=C/C)[C@@H]12`, the IC50 in the data set on Plasmodium falciparum amounted to 3 µM; in the data set on L6, 5.3 µM; in the data set on Trypanosoma cruzi, 7.3 µM; in the data set with Leishmania donovani, 2.7 µM; in data set [2], 1.2 µM. For the same molecule, the selectivity ratio in [1] came out at 4.5; in data set [3], 1.9; in data set [4], 0.7; in data set [5], 1.8.

With `C=C1C(=O)O[C@H]2/C=C(/C)[C@H](O)C[C@H](O)C(=C)C[C@H](OC(=O)/C(C)=C\C)[C@@H]12`, the IC50 with Plasmodium falciparum is 7.9 µM; with L6, 7.3 µM; in the data set on Trypanosoma cruzi it was 31.1 µM; in the data set with Leishmania donovani, 23 µM; in data set [2], 0.88 µM. The selectivity ratio in data set [1] amounted to 8.3; in data set [3], 0.3; in data set [4], 0.2; in data set [5] it was 0.9.

For the molecule `C=C1C(=O)O[C@H]2[C@H]1[C@@H](OC(=O)/C(C)=C\C)CC(=C)[C@@H]1C=C[C@@](C)(O)[C@H]21`, the IC50 in the data set with Plasmodium falciparum is 8.5 µM; in the data set with L6, 5.8 µM; in the data set on Trypanosoma cruzi, 10.9 µM; in the data set on Leishmania donovani, 0.8 µM; in data set [2], 1.3 µM. Further, the selectivity ratio in data set [1] is 4.4; in [3], 7.2; in data set [4], 0.6; in data set [5] it was 0.68.

Turning to `C=C1C(=O)O[C@@H](/C=C(\C)C=O)[C@@H]1[C@H](/C=C(/C)C(C)=O)OC(=O)/C(C)=C\C`, the IC50 with Plasmodium falciparum was 2.2 µM; with L6, 5.2 µM; in the data set with Trypanosoma cruzi it was 11.3 µM; with Leishmania donovani, 0.5 µM; in [2] it was 1.2 µM. Also, the selectivity ratio in [1] was 4.3; in data set [3], 11.2; in data set [4], 0.5; in data set [5] it was 2.3.

`C=C1C(=O)O[C@H]2/C=C(/C)[C@@H](O)C/C=C(\C)C[C@H](OC(=O)/C(C)=C\C)[C@@H]12`: the IC50 in the data set on Plasmodium falciparum stood at 3.1 µM; with L6, 4.9 µM; in the data set on Trypanosoma cruzi, 11.3 µM; in the data set on Leishmania donovani, 2.7 µM; in data set [2] it was 2.1 µM. For the same molecule, the selectivity ratio in [1] amounted to 2.4; in [3], 1.8; in data set [4], 0.4; in [5] it was 1.6.

Molecule `O=C(Cn1ccnc1[N+](=O)[O-])NCc1ccccc1` [BENZNIDAZOLE] yielded an IC50 in the data set on Trypanosoma cruzi of 2 µM.

In turn, `CCCCCCCCCCCCCCCCOP(=O)([O-])OCC[N+](C)(C)C` [MILTEFOSINE] returned an IC50 in the data set with Leishmania donovani of 0.13 µM.

In turn, `COc1cc([C@@H]2c3cc4c(cc3[C@H](O)[C@H]3COC(=O)[C@H]23)OCO4)cc(OC)c1OC` [PODOFILOX] gave an IC50 in the data set with L6 of 0.016 µM.
